This is a sample that favours compounds with a hit; in the whole collection about 1.8% have one here.
PPC-1+TRAIL kill = compounds killing PPC-1 cancer cells with TRAIL present (potentiator screen, no TRAIL-free arm); PPC-1 cells + TRAIL, ATPLite viability luminescence; cell killing (% activity), % at 4 µM or 5 µM; hit rate 0.41% among 220,000; AID 1443;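 active = cell killing above 50% in the first pass at 4 µM, then a duplicate retest at 5 µM averaging 50% or more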
FLuc inhib CS = inhibits firefly luciferase, flagging false hits in luciferase inhibition screens; P08659; ATPLite firefly luciferase biochemical luminescence, 10 min; inhibition, % at 10 µM; hit rate 1.5% among 200,000;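 active = inhibition above about 50% when tested at 10 µM, limit read from the data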
Target sequence (P08659 whole entry, looked up): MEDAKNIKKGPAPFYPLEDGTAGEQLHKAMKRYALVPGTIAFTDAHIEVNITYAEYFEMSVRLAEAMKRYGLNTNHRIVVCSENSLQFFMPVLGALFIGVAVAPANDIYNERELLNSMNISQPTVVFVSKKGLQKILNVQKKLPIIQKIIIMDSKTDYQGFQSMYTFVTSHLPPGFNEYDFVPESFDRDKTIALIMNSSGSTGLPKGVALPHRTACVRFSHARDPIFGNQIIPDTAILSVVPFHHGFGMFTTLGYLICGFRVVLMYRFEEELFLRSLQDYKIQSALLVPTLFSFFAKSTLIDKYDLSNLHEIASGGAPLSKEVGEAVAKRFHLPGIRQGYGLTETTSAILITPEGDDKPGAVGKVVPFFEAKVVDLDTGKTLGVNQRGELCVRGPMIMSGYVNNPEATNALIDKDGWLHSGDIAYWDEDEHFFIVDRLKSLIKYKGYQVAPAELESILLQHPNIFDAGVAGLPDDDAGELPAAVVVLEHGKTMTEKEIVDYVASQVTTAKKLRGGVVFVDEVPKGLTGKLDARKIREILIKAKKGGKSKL
TRAIL sens C8 = caspase-8 TRAIL sensitization; NB7+C8 cells + TRAIL, ATPlite viability luminescence; inhibition (viability loss, TRAIL sensitization), % at 10 µM; hit rate 1% among 360,000;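 active = compounds causing at least 50% loss of cell viability in the single-dose screen, relative to plate controls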
beta cell repl = inducers of beta-cell replication in MIN6 cells; proliferation, % at 10 µM; AID 2380; hit rate 0.29% among 330,000; MIN6 cells proliferation, ATPlite luminescence, 48 h; cells starved in 0.2% serum; 100% = growth in 10% serum;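 active = compounds whose signal lies at least 3.5 SD above the mean of all wells on their plate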
hiPSC survival = increases survival of single human iPS cells; survival enhancement, % at 20 µM; hiPSC single-cell survival, ATPlite luminescence; 100% = ROCK inhibitor wells, 0% = DMSO; hit rate 0.044% among 360,000; in the data active = survival enhancement above about 18%;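 also: cells exposed to compounds for 16 hours before the ATP read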
FLuc act counter = affects firefly luciferase, flagging false hits in luciferase stimulation screens. P08659. ATPlite luciferase biochemical, luminescence, 10 min; 0 = ATP-free wells, 1 = DMSO control. activation factor at 10 µM. 200,000 tested, under 10 active. AID 1027;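 active = luciferase activation factor, scaled between plate controls, of at least 2 with compound at 10 µM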
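System: Luciferase/luciferin detection reagent, cell-free biochemical luciferase assay | Medium: PBS buffer for ATP | Dosing: Test compounds dosed from 2 mM stocks in 100% DMSO | Timing: 10 min at ambient temperature | Signal: Luminescence measurement of luciferase light output | Evaluation: Luciferase activation, seen as luminescence increase over controls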
PPC1 cytotox = kills PPC-1 cells. shares compounds with PPC-1+TRAIL kill. PPC-1 viability, ATPlite luminescence, overnight. cytotoxicity, % at 5 µM. hit rate 50% among 1,200. AID 1447;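 active = reconfirmed compounds whose average cytotoxicity reaches 50% or more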
Hits are given with their value; - = inactive; . = no result shown.

SMILES | PPC-1+TRAIL kill | FLuc inhib CS | TRAIL sens C8 | beta cell repl | hiPSC survival | FLuc act counter | PPC1 cytotox
Clc1ccccc1-c1ccc2nccn2c1 | . | . | - | . | - | . | .
CC(=O)C(Cc1ccccc1)NC(=O)COC(=O)c1cccc(C)c1[N+](=O)[O-] (centres undefined) | . | . | - | - | - | . | .
COc1ccc(Cc2nc3ccccc3c(=O)n2N)cc1OC | . | . | - | - | - | . | .
O=C1C(=C2SCCCS2)CC/C1=C\c1ccc(F)cc1 | 90.2 | 93.1 | 84.2 | - | - | - | 89.5
Cc1nc(SCc2nnc(-c3ccc(Cl)cc3)o2)c2c3c(sc2n1)CCC3 | - | - | . | . | . | - | .
O=c1c(Cl)c(N2CCOCC2)cnn1-c1nc2ccccc2[nH]1 | - | 70.6 | - | - | - | - | -
O=C(NCc1ccc(F)cc1)C(c1ccccc1)c1ccccc1 | . | . | - | - | - | . | .
CC1CC(=O)Nc2ccccc2N1C(=O)Nc1ccc(F)cc1 (centres undefined) | - | . | - | - | - | . | -
CCc1cc2c(=O)[nH]c(N3CCCC3)nc2s1 | - | - | - | - | - | - | .
c1ccc(-c2nc(-c3ccccn3)no2)cc1 | 71.8 | 90.2 | 75.3 | - | - | - | 66.0
Cc1ccc(C(=O)Nc2ccc3c(c2)OCCO3)o1 | 62 | 84 | 54 | - | - | - | 59
Cc1ccc(-c2nc(-c3ccccn3)no2)cc1 | 92.8 | 97.1 | 91.9 | - | - | - | 92.4
c1ccc2nc(-c3ccc(N4CCOCC4)cc3)ccc2c1 | 73.0 | 88.3 | 72.9 | - | - | - | 77.1
CN1CCN(c2ccc(-c3ccc4ccccc4n3)cc2)CC1 | 82.0 | 93.5 | 89.9 | . | - | - | 76.8
CCOc1ccc(-c2ccc(SCC)nn2)cc1 | 60 | 86 | 73 | - | - | - | 57
Cc1nc(N2CCOCC2)nc(N2CCC(C)CC2)c1[N+](=O)[O-] | - | . | - | - | - | . | .
CCOC(=O)c1nn(-c2ccccc2)cc1O | - | . | - | - | - | . | .
CCCOc1ccc(-c2nnc(-c3ccco3)o2)cc1 | - | 77 | 55 | - | - | - | -
COc1cccc(C(=O)Nc2ccc(NC(=O)C(C)(C)C)cn2)c1 | 70.9 | 87.6 | 76.9 | - | - | - | 73.3
COc1ccc(-c2cc(=Nc3ccc(C(=O)O)cc3)c3cc(C)ccc3o2)cc1 | - | 58.4 | - | - | - | - | -
N#CC1C(=O)NC(=O)C(C#N)C12CCCC2 (centres undefined) | . | . | - | . | - | . | .
Cc1ccc(-n2c(-c3ccc(Br)cc3)c[n+]3c2CCc2ccc4cccnc4c2-3)cc1 | - | - | 65 | . | - | - | -
O=C(NC(=S)Nc1ccccc1[N+](=O)[O-])c1ccccc1 | - | . | - | - | - | . | .
COc1ccccc1OCC(=O)NNC(=O)CSC(=S)N1CCCC1 | . | . | - | - | - | . | .
O=C(Nc1ccc(F)cc1)c1cc2ccccc2o1 | . | . | - | - | - | . | .
SMILES | PPC-1+TRAIL kill | FLuc inhib CS | TRAIL sens C8 | beta cell repl | hiPSC survival | FLuc act counter | PPC1 cytotox
Oc1ccccc1-c1nc2cnccn2c1Nc1ccc2c(c1)OCCO2 | - | - | - | - | - | - | -
COC(=O)[C@]1(Cc2ccccc2)N[C@H](CN(C)C(=O)Nc2ccc(OC)cc2)[C@@H]2C(=O)N(C)C(=O)[C@@H]21 | . | . | - | - | - | . | .
Nc1nc(Nc2ccc(Cl)cc2)nc2ccccc12 | 78.8 | 93.3 | 76.0 | - | - | - | 79.9
CCOc1ccc(NC(=S)N(CC)Cc2ccccc2)cc1 | - | - | . | - | . | - | .
C/C(=N\NC(=O)c1cccc(S(=O)(=O)N2CCCC2)c1)c1ccc(C)cc1 | . | . | - | - | - | . | .
CCOC(=O)C1=C(C)N(CCCC(=O)O)C(=O)NC1c1ccc([N+](=O)[O-])cc1 (centres undefined) | - | - | - | - | - | - | -
CCOc1cc(OCC)cc(C(=O)N2CCC[C@H]2C(=O)N2CCC[C@H]2C(=O)NCc2ccccn2)c1 | . | . | - | . | - | . | .
CCc1cnccc1CCC(=O)Nc1ccccc1C | . | . | - | - | - | . | .
Cc1ccc(NC(=O)Cc2cn3ccsc3n2)nc1 | - | - | - | - | - | - | -
CCOc1ccc(CCN2C(=O)C(=O)N([C@@H](Cc3ccccc3)CN3CCC[C@H]3CN3C(=O)C(=O)NC[C@@H]3CC(C)C)C[C@@H]2Cc2ccc(O)cc2)cc1 | . | . | - | . | - | . | .
CC(C)c1ccc(Nc2nnc(SCC(=O)Nc3ncc(S(=O)(=O)c4ccc([N+](=O)[O-])cc4)s3)s2)cc1 | 63.6 | 73.1 | 76.3 | - | - | - | 65.4
Cc1c(NC(=O)c2cccs2)cccc1NC(=O)c1cccs1 | . | . | - | - | - | . | .
O=C(Nc1ccncc1)c1cc(S(=O)(=O)N2CCCCC2)ccc1Cl | . | . | - | - | - | . | .
Cc1ccccc1Nc1nc(N)c2ccccc2n1 | 58.0 | 86.8 | 63.4 | - | - | - | 54.0
Cc1ccc(C(=O)Nc2nc3c(s2)CCCC3)o1 | 52 | 82 | 65 | - | - | - | 53
Cc1nc2cc(NC(=O)Nc3cccc4ccccc34)ccc2n1C | - | 55.7 | - | - | - | - | -
Clc1cccc(-c2nc(-c3ccccn3)no2)c1 | 70.1 | 93.0 | 77.3 | - | - | - | 66.3
Cc1cc(C)c2c(N)c(C(=O)Nc3ncc(C)s3)sc2n1 | 96 | 98 | 94 | - | - | - | 96
CCOC(=O)C1CCN(S(=O)(=O)c2ccc(NC(=O)OC)cc2)CC1 | - | - | - | - | - | - | -
CC(C(=O)NCc1ccccc1)n1cc([N+](=O)[O-])cn1 (centres undefined) | . | . | - | - | - | . | .
CCN(C(=O)c1ccco1)c1nnc(-c2ccc(OC)cc2)s1 | 68.2 | 85.1 | 68.8 | - | - | - | 69.8
Cc1ccn2cc(-c3ccc4c(c3)NC(=O)CO4)nc2c1 | - | 82.7 | - | - | - | - | -
c1ccc(CCc2cc3ccccc3[nH]2)cc1 | . | . | - | - | - | . | .
Clc1ccc(-c2nc3nc4ccccc4nc3n2Cc2ccco2)cc1 | - | - | - | - | - | - | -
COc1ccc(C(=O)COC(=O)CNC(=O)c2ccc(Cl)cc2Cl)c(OC)c1 | . | . | - | - | - | . | .
COc1ccc(-c2cc3cc(OC)c(OC)cc3cn2)cc1 | . | . | - | - | - | . | .
Cc1cc(SCC(=O)N(C)C2CCCCC2)nc2ccccc12 | . | . | - | - | - | . | .
c1ccc(CCNc2ccnc3cc4ccccc4cc23)cc1 | - | - | - | . | - | - | -
Cc1nc(-c2ccc(NC(=O)c3ccccc3)cc2)cs1 | 64 | 88 | 76 | - | - | - | 61
c1ccc2[nH]c(N3CCOCC3)nc2c1 | - | - | - | - | - | - | .

Assay outcomes deposited in PubChem by Sanford-Burnham Center for Chemical Genomics.
